In assay [1] the test system is DNA topoisomerase 1 (Bos taurus). Description: Minimum inhibitory concentration against DNA topoisomerase I.
Assay [2] concerns P388. The assay is described as follows: Cytotoxicity against P388/CPT5 leukemia cells. The class given is functional, cell-based. The note with it: Mus musculus. An outline of the steps:
(§1)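 Murine P388 (camptothecin-sensitive) and P388/CPT5 (camptothecin-resistant, mutant top1) leukemia cells were exposed to a range of drug concentrations for 96 h at 37 °C. Viability was read by neutral red staining. IC50 is the concentration inhibiting growth by 50%.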

The nature of assay [3]: Resistance Index (RI) refers to the ratio of the [IC50 (P388/CPT5)] / IC50 P388. The class given is functional. The method in brief: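 Ratio of IC50 in P388/CPT5 cells to IC50 in P388 cells. Both IC50 values came from 96 h drug exposure at 37 °C with neutral red viability readout.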
Assay [4] deals with Streptomyces chartreusis. The assay is described as follows: Antimicrobial activity against gram-positive […] chartreusis NRRL 11407 was determined by antibiogram test.+++ means growth inhibition zone was 10-12 mm. The class given is functional, organism-based.
The test system of assay [5] is Bacillus cereus. Description: Minimum inhibitory concentration against gram-positive Bacillus cereus. The class given is functional. An outline of the steps:
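Broth dilution in Mueller–Hinton broth pH 7.4 against B. cereus ATCC 14579. Compounds were diluted in DMSO across 12 tubes spanning 100 to 0.05 μg/mL. Read after 24 h at 27 °C.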

The test system of assay [6] is P388. The assay is described as follows: Cytotoxicity against P388 leukemia cells. The class given is functional, cell-based. The note with it: Mus musculus. An outline of the steps: as §1
Assay [7] relates to Bacillus cereus. Description: Antimicrobial activity against gram-positive Bacillus cereusATCC 14579 was determined by antibiogram test.+/- means growth inhibition zone was 6-7 mm. The class given is functional, organism-based. The note with it: ATCC 14579. An outline of the steps: (§2)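 Paper-disk diffusion (6 mm disks, 300 μg drug per disk from DMSO solution) on Mueller-Hinton agar against B. cereus ATCC 14579. Inhibition zones were scored after 24 h at 27 °C.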

Assay [8] has as its system CEM-SS. The assay is described as follows: Anti-HIV-1 activity in CEM-SS cells was measured by the quantification of the reverse transcriptase activity, associated with the virus particles released from HIV-1 infected cells in the culture medium. The class given is functional, cell-based. The note with it: Homo sapiens. The method in brief: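 CEM-SS cells in RPMI 1640 with 10% FBS at 37 °C, 5% CO2 were infected with HIV-1 Lai (100 TCID50). After 30 min adsorption the cells were washed and resuspended at 10⁵ cells/mL with a range of compound concentrations. Virus production was measured as reverse transcriptase activity after 5 days. IC50 was taken from a median effect plot of dose–effect data.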

The test system of assay [9] is Nucleic Acid. The assay is described as follows: Variation in melting temperature (delta Tm) of helix-to-coil transition of DNA was reported. Format: nucleic-acid assay. An outline of the steps: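 A260 was followed over 20–100 °C at 1 °C/min using 20 μM calf thymus DNA with or without drug (10 μM) in BPE buffer pH 7.1 (6 mM Na2HPO4, 2 mM NaH2PO4, 1 mM EDTA). Tm was taken as the midpoint of the hyperchromic transition from the first-derivative plot.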

Assay [10] has as its target Protein kinase C (PKC). Description: (§3) Inhibition of protein kinase C (PKC). The class given is protein assay. The method in brief:
(§4)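 PKC-α activity was assayed with protamine sulfate as substrate. IC50 values were determined.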

For assay [11], the system named is Streptomyces chartreusis. The assay is described as follows: Antimicrobial activity against gram-positive […] chartreusis NRRL 11407 was determined by antibiogram test.++ means growth inhibition zone was 8-9 mm. The class given is functional, organism-based.
Assay [12] can be described thus: Selectivity Index (SI) refers to the ratio of the anti HIV activities CC50/IC50 in HIV-1 Lai infected CEM-SS cells. The class given is functional. An outline of the steps: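 SI = CC50/IC50. CC50 came from MTT viability (OD 540 nm) of uninfected CEM-SS cells. IC50 came from reverse transcriptase activity of virus released after 5 days from HIV-1 Lai–infected CEM-SS cells. Both values were taken from median effect plots.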

The subject of assay [13] is CEM-SS. The assay is described as follows: Cytotoxicity against HIV-1 Lai infected CEM-SS cells. The class given is functional. The note with it: Homo sapiens, in the assay text read “uninfected CEM-SS cells” for “HIV-1 Lai infected CEM-SS cells”. The method in brief: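 Uninfected CEM-SS cells were incubated in parallel with a range of compound concentrations. Viability was read by MTT reduction to formazan (OD 540 nm). CC50 is the concentration reducing viability by 50%, derived with the median-effect program.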

For assay [14], the system named is Bacillus cereus. The assay is described as follows: Antimicrobial activity against gram-positive Bacillus cereusATCC 14579 was determined by antibiogram test.++ means growth inhibition zone was 8-9 mm. The note with it: ATCC 14579. Format: functional, organism-based. The method in brief: as §2
In assay [15] the test system is CEM-SS. The assay is described as follows: Cytotoxicity against uninfected CEM-SS cells. The note with it: Homo sapiens.
In assay [16] the test system is Bacillus cereus. The assay is described as follows: Antimicrobial activity against gram-positive Bacillus cereusATCC 14579 was determined by antibiogram test.+ means growth inhibition zone was 7-8 mm. The note with it: ATCC 14579. The class given is functional, organism-based. An outline of the steps: as §2
Assay [17] has as its target Protein kinase C (PKC). Described as §3. The class given is functional. An outline of the steps: as §4

pIC50: −log10 of the molar value. Converted amounts (≈) assume the structure as drawn. The source made the active and inactive calls. The rule behind the calls is not given here.

Broadly, the pIC50 is the negative decadic logarithm of the IC50, by convention in mol/L. `COC1C(CO)OC(n2c3ccccc3c3c4c(c5c6ccccc6[nH]c5c32)C(=O)NC4=O)C(OC(C)=O)C1O` (stereo not given): the MIC in assay [1] was 18 µM (≈ 9.78 µg/mL); in [5], 46 µM (≈ 25 µg/mL). Moreover, the negative-log IC50 (pIC50) in assay [2] is 5.34; in assay [6], 6.26. In assay [3], the Resistance index is 8.3. Further, the Antimicrobial activity entry in assay [4] is “growth inhibition zone was 10-12 mm”; in assay [7], “+/-”.
As a reminder, the IC50 is the concentration at which inhibition is half-maximal. A lower IC50 goes with inhibition by little substance. As a reminder, the CC50 is the concentration that lowers cell viability or growth by half. For the compound `COC1C(CO)OC(n2c3ccccc3c3c4c(c5c6ccccc6[nH]c5c32)C(=O)NC4=O)C(OC(=O)CBr)C1O` (stereo not given), the pIC50 in assay [8] is 6.92; in assay [2], 5.30; in [6], 6.32. Besides, the results for the MIC in assay [1] and in assay [5] were 1.59 µM (≈ 0.99 µg/mL) and 5.02 µM (≈ 3.12 µg/mL), respectively. In assay [9], this compound yielded a DeltaTm of 3.7. Moreover, in assay [3], the Resistance index was 10.4. The same compound gave an IC50 in assay [10] greater than 162 µM. In addition, the Antimicrobial activity entry in assay [11] was “Partially active”. Moreover, the Selectivity index in [12] was 3.8. In assay [13], the CC50 was determined as 0.46 µM. The Antimicrobial activity result in assay [14] is “Active”.
As to `COC1C(CO)OC(n2c3ccccc3c3c4c(c5c6ccccc6[nH]c5c32)C(=O)N(CCCCOC(=O)CBr)C4=O)C(O)C1O` (stereo not given), the negative logarithm of the IC50 (pIC50) in [8] was 6.30; in assay [2] it was less than 4.84; in [6], 5.71. For the same compound, the MIC in assay [1] was 1.44 µM (≈ 1 µg/mL); in assay [5] it was greater than 72 µM. This compound registered a DeltaTm in assay [9] of 0. The Resistance index in assay [3] was greater than 7.4. In assay [10], this compound displayed an IC50 greater than 144 µM. Also, the Selectivity index in assay [12] is reported as 1.1. In addition, the CC50 in [13] is 0.57 µM. The Antimicrobial activity result in assay [7] is “inactive”.
For the compound `CO[C@H]1[C@H](O)[C@@H](O)[C@H](n2c3ccccc3c3c4c(c5c6ccccc6[nH]c5c32)C(=O)NC4=O)O[C@@H]1CO`, the DeltaTm in [9] is 4.1. In assay [2], this compound had a negative-log IC50 (pIC50) of less than 4.70. Moreover, in assay [3], the Resistance index was greater than 28. Also, the half-inhibitory concentration (IC50) in assay [10] is greater than 142 µM. In assay [12], the Selectivity index stood at 5.6. This compound also showed a CC50 in assay [13] of 0.9 µM. In addition, the MIC in assay [5] is greater than 100 µM.
With `COC1C(CO)OC(n2c3ccccc3c3c4c(c5c6ccccc6[nH]c5c32)C(=O)NC4=O)C(O)C1OC(=O)CBr` (stereo not given), the values for the pIC50 in assay [8], in assay [2] and in assay [6] were 6.82, 5.49 and 6.80, respectively. In addition, the MIC in assay [1] is 1.61 µM (≈ 1 µg/mL); in assay [5] it was 5.02 µM (≈ 3.12 µg/mL). The same compound displayed a DeltaTm in [9] of 3.2. Moreover, in [3], the Resistance index came out at 20. In assay [10], this compound had a 50% inhibitory concentration (IC50) greater than 161 µM. Moreover, in assay [11], the Antimicrobial activity entry was “Partially active”. For the same compound, the Selectivity index in assay [12] worked out at 2.9. In assay [13], the CC50 was found to be 0.44 µM. Moreover, the Antimicrobial activity result in assay [14] is “Active”.
Turning to `COC1C(CO)OC(n2c3c(Cl)cccc3c3c4c(c5c6cccc(Cl)c6[nH]c5c32)C(=O)N(CC(=O)CCl)C4=O)C(O)C1O` (stereo not given), the pIC50 in assay [8] is 6.35; in assay [2] it was 5.46; in assay [6], 6.62. In addition, the figures for the MIC in assay [1] and in assay [5] were 1.14 µM (≈ 0.753 µg/mL) and 4.72 µM (≈ 3.12 µg/mL), respectively. The compound further gave a DeltaTm in assay [9] of 1.2. Moreover, the Resistance index in [3] is 15. Moreover, the concentration for half-maximal inhibition (IC50) in [10] is greater than 151 µM. The same compound gave a half-maximal cytotoxic concentration (CC50) in assay [15] of 1.2 µM. Moreover, in assay [12], the Selectivity index was found to be 2.7. Further, the Antimicrobial activity entry in assay [4] is “Active”. Further, the Antimicrobial activity entry in assay [16] is “Partially active”.
`CO[C@H]1[C@H](O)[C@@H](O)[C@H](n2c3c(Cl)cccc3c3c4c(c5c6cccc(Cl)c6[nH]c5c32)C(=O)NC4=O)O[C@@H]1CO` [REBECCAMYCIN] gave a DeltaTm in assay [9] of 0. The compound further had a negative logarithm of the IC50 (pIC50) in [2] of 4.98. In addition, the Resistance index in assay [3] came out at 8.6. The compound also gave a concentration for half-maximal inhibition (IC50) in assay [10] greater than 175 µM. In assay [11], the Antimicrobial activity entry was “Partially active”. For the same compound, in assay [12], the Selectivity index turned out to be 2. Also, the MIC in assay [5] stood at 10.9 µM (≈ 6.22 µg/mL). Besides, in assay [14], the Antimicrobial activity result was “Active”.
For the compound `COC1C(CO)OC(n2c3c(Cl)cccc3c3c4c(c5c6cccc(Cl)c6[nH]c5c32)C(=O)NC4=O)C(OC(C)=O)C1O` (stereo not given), in [17], the half-inhibitory concentration (IC50) was greater than 163 µM. For the same compound, the negative-log IC50 (pIC50) in [8] was 5.85; in assay [2] it was 5.48; in assay [6], 6.32. The figures for the MIC in assay [1] and in assay [5] were greater than 16 µM and greater than 81 µM, respectively. This compound displayed a DeltaTm in [9] of 0.5. For the same compound, the Resistance index in assay [3] turned out to be 6.7. The compound further showed a CC50 in assay [15] of 1.2 µM.
`COC1C(CO)OC(n2c3c(Cl)cccc3c3c4c(c5c6cccc(Cl)c6[nH]c5c32)C(=O)NC4=O)C(OC(=O)CBr)C1O` (stereo not given): the values for the negative-log IC50 (pIC50) in [8], in assay [2] and in assay [6] were 6.01, 6.03 and 6.59, respectively. The MIC in [1] was greater than 14 µM; in assay [5], 1.81 µM (≈ 1.25 µg/mL). The same compound had a DeltaTm in assay [9] of 0.5. Moreover, in [3], the Resistance index amounted to 2.5. This compound gave a 50% inhibitory concentration (IC50) in assay [10] of 24 µM. The Selectivity index in assay [12] was found to be 2.3. Further, in assay [13], the cytotoxic concentration (CC50) turned out to be 2.3 µM. In assay [14], the Antimicrobial activity result is “Active”.
As to `COC1C(COC(=O)CBr)OC(n2c3c(Cl)cccc3c3c4c(c5c6cccc(Cl)c6[nH]c5c32)C(=O)NC4=O)C(O)C1O` (stereo not given), the figures for the pIC50 in assay [8], in assay [2] and in [6] were 6.48, 5.37 and 6.37, respectively. Also, the results for the MIC in assay [1] and in assay [5] were 1.45 µM (≈ 1 µg/mL) and greater than 72 µM, respectively. The same compound came in with a DeltaTm in assay [9] of 0.5. Moreover, the Resistance index in assay [3] is 10. The compound further gave an IC50 in assay [10] of 101 µM. Further, the cytotoxic concentration (CC50) in assay [15] is 1.45 µM. Besides, the Selectivity index in [12] came to 4.4. Moreover, in assay [7], the Antimicrobial activity result is “inactive”.

The values are drawn from ChEMBL document CHEMBL1132580, “Syntheses and biological activities of rebeccamycin analogues. Introduction of a halogenoacetyl substituent” (J Med Chem, 1999).
